Article PMC4264455 (British Journal of Cancer, 2014)

Legend:
[1] = test system: patients with advanced refractory solid tumours or non-Hodgkin's lymphoma; test: Phase I dose escalation: safety, tolerability, DLT and adverse events; format: in vivo, human
[2] = test system: markers of CDK activity in tumour biopsies; test: Pharmacodynamic analysis of tumour biopsies; format: in vivo, human; conditions: three patients at RP2D, pre-dose vs 24 h after end of infusion
Method in brief: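 Tumour biopsies were taken at 27.0 mg m−2, before dosing and 24 h after the end of a 1-h IV infusion. Samples were immunostained for PCNA, phospho-NPM and Ki67. Read-out was the estimated percentage of positively stained tumour cells.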

[3] = 1-h intravenous infusion on days 1, 4, 8 and 11 every 3 weeks

What does the source list for `O=C(NC1CCNCC1)c1n[nH]cc1NC(=O)c1c(Cl)cccc1Cl` [AT7519, N-(4-piperidinyl)-4-(2,6-dichlorobenzoylamino)-1H-pyrazole-3-carboxamide]?
Thrombocytopenia: No. of patients with AEs of any grade ([1]; 27.0 mg m^−2 (n=15)): 6 No. of patients; Vomiting: No. of patients with AEs of any grade ([1]; 27.0 mg m^−2 (n=15)): 4 No. of patients; ALP elevation: No. of patients with AEs of any grade ([1]; 32.4 mg m^−2 (n=5)): 5 No. of patients; AST elevation: No. of patients with AEs of any grade ([1]; 32.4 mg m^−2 (n=5)): 3 No. of patients; Anaemia: No. of patients with AEs of any grade ([1]; 32.4 mg m^−2 (n=5)): 5 No. of patients; Anorexia: No. of patients with AEs of any grade ([1]; 32.4 mg m^−2 (n=5)): 1 No. of patients; Creatinine elevation: No. of patients with AEs of any grade ([1]; 32.4 mg m^−2 (n=5)): 2 No. of patients; Diarrhoea: No. of patients with AEs of any grade ([1]; 32.4 mg m^−2 (n=5)): 0 No. of patients; Fatigue: No. of patients with AEs of any grade ([1]; 32.4 mg m^−2 (n=5)): 3 No. of patients; Hyperglycaemia (random): No. of patients with AEs of any grade ([1]; 32.4 mg m^−2 (n=5)): 2 No. of patients; Infection without neutropenia: No. of patients with AEs of any grade ([1]; 32.4 mg m^−2 (n=5)): 2 No. of patients; Lymphopenia: No. of patients with AEs of any grade ([1]; 32.4 mg m^−2 (n=5)): 5 No. of patients; Mucositis: No. of patients with AEs of any grade ([1]; 32.4 mg m^−2 (n=5)): 3 No. of patients; Nausea: No. of patients with AEs of any grade ([1]; 32.4 mg m^−2 (n=5)): 4 No. of patients; Neutropenia: No. of patients with AEs of any grade ([1]; 32.4 mg m^−2 (n=5)): 1 No. of patients; Thrombocytopenia: No. of patients with AEs of any grade ([1]; 32.4 mg m^−2 (n=5)): 2 No. of patients; Vomiting: No. of patients with AEs of any grade ([1]; 32.4 mg m^−2 (n=5)): 5 No. of patients; maximum tolerated dose [1, 3]: 32.4 mg m^−2; recommended phase II dose (RP2D) [1, 3]: 27.0 mg m^−2; ALP elevation: Any grade AE No. of patients (%) ([1]; all dose levels (N=32)): 20 (62.5) No. of patients (%); ALP elevation: Grade 3/4 AE No. of patients (%) ([1]; all dose levels (N=32)): 5 (15.6) No. of patients (%); AST elevation: Any grade AE No. of patients (%) ([1]; all dose levels (N=32)): 16 (50.0) No. of patients (%); AST elevation: Grade 3/4 AE No. of patients (%) ([1]; all dose levels (N=32)): 3 (9.4) No. of patients (%); Anaemia: Any grade AE No. of patients (%) ([1]; all dose levels (N=32)): 28 (87.5) No. of patients (%); Anaemia: Grade 3/4 AE No. of patients (%) ([1]; all dose levels (N=32)): 1 (3.1) No. of patients (%); Anorexia: Any grade AE No. of patients (%) ([1]; all dose levels (N=32)): 4 (12.5) No. of patients (%); Anorexia: Grade 3/4 AE No. of patients (%) ([1]; all dose levels (N=32)): 0 No. of patients (%); Creatinine elevation: Any grade AE No. of patients (%) ([1]; all dose levels (N=32)): 5 (15.6) No. of patients (%); Creatinine elevation: Grade 3/4 AE No. of patients (%) ([1]; all dose levels (N=32)): 1 (3.1) No. of patients (%); Diarrhoea: Any grade AE No. of patients (%) ([1]; all dose levels (N=32)): 5 (15.6) No. of patients (%); Diarrhoea: Grade 3/4 AE No. of patients (%) ([1]; all dose levels (N=32)): 0 No. of patients (%); Fatigue: Any grade AE No. of patients (%) ([1]; all dose levels (N=32)): 17 (53.1) No. of patients (%); Fatigue: Grade 3/4 AE No. of patients (%) ([1]; all dose levels (N=32)): 3 (9.4) No. of patients (%); Hyperglycaemia (random): Any grade AE No. of patients (%) ([1]; all dose levels (N=32)): 12 (37.5) No. of patients (%); Hyperglycaemia (random): Grade 3/4 AE No. of patients (%) ([1]; all dose levels (N=32)): 2 (6.3) No. of patients (%); Infection without neutropenia: Any grade AE No. of patients (%) ([1]; all dose levels (N=32)): 6 (18.8) No. of patients (%); Infection without neutropenia: Grade 3/4 AE No. of patients (%) ([1]; all dose levels (N=32)): 1 (3.1) No. of patients (%); Lymphopenia: Any grade AE No. of patients (%) ([1]; all dose levels (N=32)): 27 (84.4) No. of patients (%); Lymphopenia: Grade 3/4 AE No. of patients (%) ([1]; all dose levels (N=32)): 12 (37.5) No. of patients (%); Mucositis: Any grade AE No. of patients (%) ([1]; all dose levels (N=32)): 17 (53.1) No. of patients (%); Mucositis: Grade 3/4 AE No. of patients (%) ([1]; all dose levels (N=32)): 3 (9.4) No. of patients (%); Nausea: Grade 3/4 AE No. of patients (%) ([1]; all dose levels (N=32)): 0 No. of patients (%); Neutropenia: Any grade AE No. of patients (%) ([1]; all dose levels (N=32)): 5 (15.6) No. of patients (%); Neutropenia: Grade 3/4 AE No. of patients (%) ([1]; all dose levels (N=32)): 1 (3.1) No. of patients (%); Thrombocytopenia: Any grade AE No. of patients (%) ([1]; all dose levels (N=32)): 9 (28.1) No. of patients (%); Thrombocytopenia: Grade 3/4 AE No. of patients (%) ([1]; all dose levels (N=32)): 0 No. of patients (%); Vomiting: Any grade AE No. of patients (%) ([1]; all dose levels (N=32)): 11 (34.4) No. of patients (%); Vomiting: Grade 3/4 AE No. of patients (%) ([1]; all dose levels (N=32)): 0 No. of patients (%); patients with anaemia ([1]; any grade, all dose levels): 87.5%; patients with fatigue ([1]; any grade, all dose levels): 53.1%; patients with lymphopenia ([1]; any grade, all dose levels): 84.4%; patients with mucositis ([1]; any grade, all dose levels): 53.1%; patients with nausea ([1]; any grade, all dose levels): 31.7%; patients with vomiting ([1]; any grade, all dose levels): 34.4%; No. of patients with DLT ([1]; dose level 14.4 mg m^−2, 5 patients treated, days 1, 4, 8, 11 every 3 weeks): No DLTs and none; patients experienced grade 3 fatigue and mucositis ([1]; grade 3, all dose levels): < 10%; grade 3 or 4 elevation of alkaline phosphatase ([1]; grade 3 or 4, all dose levels): 15.6%; grade 3 or 4 elevation of aspartate transaminase ([1]; grade 3 or 4, all dose levels): 9.4%; patients developing grade 3 or 4 lymphopenia ([1]; grade 3 or 4, all dose levels): 37.5%; patients with grade 3 or 4 fatigue and mucositis ([1]; grade 3 or 4, all dose levels): 9%; changes in proliferating cell nuclear antigen, pNPM and Ki67 [2]: no consistent changes
